According to PubChem BioAssay AID588696 (Southern Research Specialized Biocontainment Screening …, 2011):
pIC50: −log10 of the molar value. The source made the active and inactive calls.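 The calls were made as follows: active = inhibition of 30% or more at any tested concentration; inactive = the rest.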

Target: Aspartyl aminopeptidase (Homo sapiens) (UniProt Q9ULA0)
Test: hM18AAP (DNPEP) peptidase activity blockade – biochemical, QFRET fluorogenic readout, recombinant enzyme, counter-screen for PfM18AAP inhibitor project, dose response (AID 588696)
Conditions: H-Glu-NHMec fluorogenic cleavage
How it was run: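 Assay system: Recombinant human hM18AAP enzyme | Quantity: 5 µg/mL enzyme | Also added: 0.1 mM H-Glu-NHMec substrate | Dosing: Twofold dilution series of compound, top dose 100 µM | Schedule: 90 min reaction, room temperature | Measured by: Fluorescence at 370/460 nm | Read-out: % inhibition and fitted IC50 | Control set: no-enzyme background wells as low-signal control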

Structure (SMILES): Oc1ccc(CCNC(c2ccccc2)c2ccccc2)cc1O
- pIC50: 4.38

Structure (SMILES): Oc1ccc(CCNc2c3ccccc3nc3ccccc23)cc1
- inhibition (at 100 µM (top of the series)): inactive

Structure (SMILES): Cc1ccc(-c2nc(-c3ccc(O)c(O)c3)cs2)cc1
- pIC50: 4.58

Structure (SMILES): Oc1ccc(CCCNc2c3ccccc3nc3ccccc23)cc1O
- inhibition (at 100 µM (top of the series)): inactive

Structure (SMILES): Oc1ccc(CCNc2ccc3ccccc3c2)cc1O
- pIC50: 4.47

Structure (SMILES): Oc1ccc(CCN2CCc3ccccc3C2)cc1O
- inhibition (at 100 µM (top of the series)): inactive

Structure (SMILES): COc1ccc(CCNc2ccc3ccccc3c2)cc1OC
- inhibition (at 100 µM (top of the series)): inactive

Structure (SMILES): O=c1cc(CN2CCN(Cc3ccccc3)CC2)c2ccc(O)c(O)c2o1
- inhibition (at 100 µM (top of the series)): inactive

Structure (SMILES): COc1ccc(-c2csc(-c3ccccc3OC)n2)cc1OC
- inhibition (at 100 µM (top of the series)): inactive

Structure (SMILES): COc1ccc(CCC(=O)O)cc1OC
- inhibition (at 100 µM (top of the series)): inactive

Structure (SMILES): Cc1nc(NCCc2ccc(O)c(O)c2)c2c3c(sc2n1)CCC3
- pIC50: 4.28

Structure (SMILES): COc1ccc(CCCNc2c3ccccc3nc3ccccc23)cc1OC
- inhibition (at 100 µM (top of the series)): inactive

Structure (SMILES): COc1ccc(CCN(C)c2ccnc3ccccc23)cc1OC
- inhibition (at 100 µM (top of the series)): inactive

Structure (SMILES): COc1ccc(CCN(C)CCc2ccccc2)cc1OC
- inhibition (at 100 µM (top of the series)): inactive

Structure (SMILES): O=C1c2ccc3c4c(ccc(c24)C(=O)N1O)CC3
- pIC50: 4.05

Structure (SMILES): COc1ccc(CCNc2ccnc3ccccc23)cc1OC
- inhibition (at 50 µM (top of the series)): inactive

Structure (SMILES): CCC(C)c1ccc(N)c(O)c1 (centres undefined)
- pIC50: 4.35

Structure (SMILES): COc1ccc(CC(=O)O)cc1OC
- inhibition (at 100 µM (top of the series)): inactive

Structure (SMILES): Cc1c(O)c(=O)ccn1CCNc1c2ccccc2nc2ccccc12
- inhibition (at 100 µM (top of the series)): inactive

Structure (SMILES): COc1cccc(-c2nc(-c3ccc(OC)c(OC)c3)cs2)c1
- inhibition (at 100 µM (top of the series)): inactive

Structure (SMILES): CCC(C)C(=O)Nc1ccccc1N (centres undefined)
- inhibition (at 100 µM (top of the series)): inactive

Structure (SMILES): Oc1ccc(CCNC2CCN(Cc3ccccc3)CC2)cc1O
- inhibition (at 100 µM (top of the series)): inactive

Structure (SMILES): Nc1cc(C(=O)c2ccccc2)ccc1O
- pIC50: 4.36

Structure (SMILES): NCc1cc2c3c(c(=O)oc2c(O)c1O)CCC3
- inhibition (at 100 µM (top of the series)): inactive

Structure (SMILES): O=c1ccc2cc(O)c(O)cc2o1
- inhibition (at 50 µM (top of the series)): inactive

Structure (SMILES): O=S1(=O)c2ccccc2-c2cc(-c3nc(-c4ccc(O)c(O)c4)[nH]c3-c3ccccc3)ccc21
- pIC50: 4.34

Structure (SMILES): O=C(c1ccco1)N1CCN(Cc2cc(=O)c(O)c[nH]2)CC1
- inhibition (at 100 µM (top of the series)): inactive

Structure (SMILES): COc1ccc(CCNC2CCN(C)CC2)cc1OC
- inhibition (at 100 µM (top of the series)): inactive

Structure (SMILES): Oc1ccc(CCNc2cccc3ccccc23)cc1O
- pIC50: 4.52

Structure (SMILES): Cc1c(OCc2ccccc2)c(=O)ccn1CCNc1c2ccccc2nc2ccccc12
- inhibition (at 100 µM (top of the series)): inactive

Structure (SMILES): COc1ccc(-c2csc(-c3ccccc3)n2)cc1OC
- inhibition (at 100 µM (top of the series)): inactive

Structure (SMILES): O=C(c1ccco1)N1CCN(Cc2cc(=O)c(O)co2)CC1
- inhibition (at 100 µM (top of the series)): inactive

Structure (SMILES): CCOc1cccc(-c2nc(-c3ccc(O)c(O)c3)cs2)c1
- pIC50: 4.67

Structure (SMILES): COc1ccc(CCNc2ccncc2)cc1OC
- inhibition (at 100 µM (top of the series)): inactive

Structure (SMILES): COc1ccc(CCNc2cncc3ccccc23)cc1OC
- inhibition (at 100 µM (top of the series)): inactive

Structure (SMILES): COc1ccc(CCN2CCc3ccccc3C2)cc1OC
- inhibition (at 100 µM (top of the series)): inactive

Structure (SMILES): O=C1OCCN1CCc1nc(-c2ccc(O)c(O)c2)cs1
- pIC50: 4.34

Structure (SMILES): O=c1cc(CO)oc(CN2CCCCC2)c1O
- inhibition (at 100 µM (top of the series)): inactive

Structure (SMILES): CCC(C)C(=O)Nc1ccccc1O (centres undefined)
- inhibition (at 100 µM (top of the series)): inactive

Structure (SMILES): Oc1ccc(CCNc2c3c(nc4ccccc24)CCCC3)cc1O
- inhibition (at 50 µM (top of the series)): inactive

Structure (SMILES): COc1ccc(CCN2CCN(C)CC2)cc1OC
- inhibition (at 100 µM (top of the series)): inactive

Structure (SMILES): COc1ccc(CCN(C)c2ccncc2)cc1OC
- inhibition (at 100 µM (top of the series)): inactive

Structure (SMILES): COc1ccc(CCNc2c3c(nc4ccccc24)CCCC3)cc1OC
- inhibition (at 100 µM (top of the series)): inactive

Structure (SMILES): Oc1ccc(CCNc2cncc3ccccc23)cc1O
- pIC50: 4.27

Structure (SMILES): COc1ccc(CCNC2CCN(Cc3ccccc3)CC2)cc1OC
- inhibition (at 100 µM (top of the series)): inactive

Structure (SMILES): O=C(O)CCCCNc1c2ccccc2nc2ccccc12
- inhibition (at 50 µM (top of the series)): inactive

Structure (SMILES): COc1cccc(CCNc2c3ccccc3nc3ccccc23)c1
- inhibition (at 100 µM (top of the series)): inactive

Structure (SMILES): NCCNc1c2ccccc2nc2ccccc12
- inhibition (at 100 µM (top of the series)): inactive

Structure (SMILES): Oc1ccc(-c2csc(Cc3cc4ccccc4[nH]3)n2)cc1O
- pIC50: 4.56

Structure (SMILES): COc1ccc(-c2nc(-c3ccccc3)c(-c3ccccc3)[nH]2)cc1OC
- inhibition (at 100 µM (top of the series)): inactive

Structure (SMILES): CN(CCc1ccc(O)c(O)c1)c1ccnc2ccccc12
- pIC50: 4.51

Structure (SMILES): COc1ccc(CCNc2cccc3ccccc23)cc1OC
- inhibition (at 100 µM (top of the series)): inactive

Structure (SMILES): O=C(O)CCCNc1c2ccccc2nc2ccccc12
- inhibition (at 50 µM (top of the series)): inactive

Structure (SMILES): COc1ccc(CNc2c3ccccc3nc3ccccc23)cc1OC
- inhibition (at 100 µM (top of the series)): inactive

Structure (SMILES): COc1ccc2c(c1)C(=O)C(N)CC2 (centres undefined)
- pIC50: 4.00

Structure (SMILES): Cc1c(-c2ccccc2)[nH]c(-c2ccc(O)c(O)c2)[n+]1O
- pIC50: 4.14

Structure (SMILES): CN(CCc1ccc(O)c(O)c1)c1ccncc1
- inhibition (at 100 µM (top of the series)): inactive

Structure (SMILES): COc1ccc(CCNc2c3ccccc3nc3ccccc23)cc1OC
- inhibition (at 100 µM (top of the series)): inactive

Structure (SMILES): CC(C)(C)C(=O)OCc1nc(-c2ccc(O)c(O)c2)cs1
- pIC50: 4.48
